According to PMC4026406 (Drug Design, Development and Therapy, 2014):
Values after ≈ are worked out from the molar mass of the structure shown. One block for each compound: values may come before it.

Legend:
[1] = test system: Escherichia coli IFO 3301; experiment: Agar disc diffusion, growth inhibition zone; assay type: cell-based; settings: IFO3301, 24 h, read-out: Diameter of growth inhibition zone EC
Method in brief: (§1)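 Filter paper discs (8 mm) were loaded with test compound in DMSO at 200 μg/disc, with gentamicin, ampicillin trihydrate and clotrimazole discs at 100 μg/disc. Discs were placed on Müller–Hinton agar plates previously inoculated with IFO strains and incubated at 37°C. Inhibition zone diameters were read after 24 h for bacteria and 48 h for C. albicans.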

[2] = test system: Candida albicans IFO 0583; experiment: Agar disc diffusion, growth inhibition zone; assay type: cell-based; settings: for inhibitory activity against C. albicans (in words): 200 μg/disc, compared with clotrimazole
Method in brief: as §1

[3] = test system: Pseudomonas aeruginosa IFO 3448; experiment: Determination of MIC; assay type: cell-based; settings: IFO3448, 24 h, read-out: MIC PA
Method in brief: (§2)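 Broth two-fold dilution against IFO strains. Test compound and reference agents were dissolved in DMSO at 128 μg/mL and diluted two-fold from 128 to 0.5 μg/mL. Wells were inoculated with organism suspensions at 10^6 CFU/mL and incubated at 36°C for 24 h.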

[4] = test system: Escherichia coli IFO 3301; experiment: Determination of MIC; assay type: cell-based; settings: IFO3301, 24 h, read-out: MIC EC
Method in brief: as §2

[5] = test system: Micrococcus luteus IFO 3232; experiment: Determination of MIC; assay type: cell-based; settings: IFO3232, 24 h, read-out: MIC ML
Method in brief: as §2

[6] = test system: Bacillus subtilis IFO 3007; experiment: Determination of MIC; assay type: cell-based; settings: IFO3007, 24 h, read-out: MIC BS
Method in brief: as §2

[7] = test system: Staphylococcus aureus IFO 3060; experiment: Determination of MIC; assay type: cell-based; settings: IFO3060, 24 h, read-out: MIC SA
Method in brief: as §2

[8] = test system: carrageenan-induced paw edema; experiment: Carrageenan-induced paw edema method in rats; assay type: in vivo, Sprague Dawley rats; settings: for anti-inflammatory potency ratio relative to indomethacin: 40 mg/kg versus indomethacin
Method in brief: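 Male Sprague Dawley rats (140–190 g, 20–23°C, 2-day acclimatisation) were used in groups of five. Test compound (20 or 40 mg/kg) or indomethacin (5 mg/kg) was given i.p. in 1 mL 0.5% aqueous CMC. One hour later, 0.1 mL 1% carrageenan in saline went into the right hind paw, with saline in the left. Paw volume was measured by water plethysmometer at 4 h. Protection was calculated versus vehicle control and reported as mean ± SEM, Student's t-test.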

Oral acute toxicity = assay type: in vivo, mice; settings: both, albino, mouse, in vivo, po
Method in brief: (§3)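 Albino mice of either sex were dosed in six groups of six. Test compound was given by oral intubation as fresh suspensions (1–12%) in 0.5% aqueous CMC at 250, 500, 750, 1,000, 1,250 and 1,500 mg/kg. Mortality was recorded at 24 h, and LD16, LD50 and LD84 were calculated.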

normal albino mice = experiment: Oral acute toxicity; assay type: in vivo; settings: oral, mice; for LD16 / LD84: mortality at 24 hours
Method in brief: as §3

[9] = test system: Candida albicans IFO 0583; experiment: Determination of MIC; assay type: cell-based; settings: IFO0583, read-out: MIC CA
Method in brief: as §2

[10] = Candida albicans, IFO0583, 48 h, read-out: Diameter of growth inhibition zone CA

Compound: CN(C)CCSc1nnc(C23CC4CC(CC(C4)C2)C3)n1C [Compound 9a, 2-{[5-(Adamantan-1-yl)-4-methyl-4H-1,2,4-triazol-3-yl]sulfanyl}-N,N-dimethyl-ethanamine]
zone of inhibition at 200 µg/disc [1]: < 10 mm
zone of inhibition at 200 µg/disc [2, 10]: < 10 mm

Compound: CNC(C)C1CCC(N)C(OC2C(N)CC(N)C(OC3OCC(C)(O)C(NC)C3O)C2O)O1 (centres unmarked) [Gentamicin, gentamicin, reference compound]
MIC [3]: 1 mg/L (≈ 2.09 µM)
MIC [4]: 0.5 mg/L (≈ 1.05 µM)
MIC [5]: 2 mg/L (≈ 4.19 µM)
zone of inhibition at 100 µg/disc [1]: 20 mm
MIC [6]: 2 mg/L (≈ 4.19 µM)
MIC [7]: 2 mg/L (≈ 4.19 µM)

Compound: O=C(O)CSc1nnc(C23CC4CC(CC(C4)C2)C3)n1-c1ccccc1 [Compound 14, 2-[5-(1-Adamantyl)-4-phenyl-1,2,4-triazol-3-ylsulfanyl]acetic acid]
zone of inhibition at 200 µg/disc [1]: < 10 mm
inhibitory activity against C. albicans (in words) [2]: marginal activity
zone of inhibition at 200 µg/disc [2, 10]: 12 mm
anti-inflammatory potency ratio relative to indomethacin [8]: about 15%
MIC [7]: 8 mg/L (≈ 21.7 µM)
LD50 at 24 h (Oral acute toxicity): 554 mg/kg
LD50 as percent of that of indomethacin (normal albino mice): 9.03%
LD16 (normal albino mice): 295 mg/kg
LD84 (normal albino mice): 1,338 mg/kg

Compound: CCOC(=O)CSc1nnc(C23CC4CC(CC(C4)C2)C3)n1-c1ccccc1 [Compound 13, Ethyl 2-[5-(1-adamantyl)-4-phenyl-1,2,4-triazol-3-ylsulfanyl]acetate]
zone of inhibition at 200 µg/disc [1]: < 10 mm
inhibitory activity against C. albicans (in words) [2]: marginal activity
zone of inhibition at 200 µg/disc [2, 10]: 12 mm
MIC [6]: 16 mg/L (≈ 40.2 µM)
anti-inflammatory potency ratio relative to indomethacin [8]: about 15%
MIC [7]: 4 mg/L (≈ 10.1 µM)
LD50 at 24 h (Oral acute toxicity): 924 mg/kg
LD50 as percent of that of indomethacin (normal albino mice): 5.41%
LD16 (normal albino mice): 499 mg/kg
LD84 (normal albino mice): 1,435 mg/kg

Compound: COCCSc1nnc(C23CC4CC(CC(C4)C2)C3)n1-c1ccccc1 [Compound 11, 5-(1-Adamantyl)-3-[(2-methoxyethyl)sulfanyl]-4-phenyl-1,2,4-triazole]
zone of inhibition at 200 µg/disc [1]: < 10 mm
zone of inhibition at 200 µg/disc [2, 10]: < 10 mm
reduction in edema at both dose levels ([8]; 20 and 40 mg/kg intraperitoneal, rats): did not show any significant anti-inflammatory activity

Further lines, with some results ahead:

MIC [6]: 16 mg/L (≈ 33.2 µM)
Compound: CCOC(=O)N1CCN(Cn2nc(C34CC5CC(CC(C5)C3)C4)n(-c3ccccc3)c2=S)CC1 [Compound 6b, Ethyl 4-{[3-(adamantan-1-yl)-4-phenyl-5-sulfanylidene-4,5-dihydro-1H-1,2,4-triazol-1-yl]methyl}piperazine-1-carboxylate]
zone of inhibition at 200 µg/disc [1]: < 10 mm
zone of inhibition at 200 µg/disc [2, 10]: < 10 mm

MIC [3]: 2 mg/L (≈ 5.72 µM)
MIC [4]: 2 mg/L (≈ 5.72 µM)
MIC [5]: 2 mg/L (≈ 5.72 µM)
MIC [6]: 0.5 mg/L (≈ 1.43 µM)
MIC [7]: 2 mg/L (≈ 5.72 µM)
Compound: CC1(C)S[C@@H]2[C@H](NC(=O)[C@H](N)c3ccccc3)C(=O)N2[C@H]1C(=O)O [Ampicillin, ampicillin, reference compound]
zone of inhibition at 100 µg/disc [1]: 17 mm

MIC [9]: 2 mg/L (≈ 5.8 µM)
Compound: Clc1ccccc1C(c1ccccc1)(c1ccccc1)n1ccnc1 [Clotrimazole, clotrimazole, reference compound]
zone of inhibition at 100 µg/disc [2, 10]: 21 mm
